# Experiments:
# C3aR1 receptor = assay: Photoaffinity cross-linking of modified TLQP-21 peptide; assay type: binding, mouse; details: membranes from 3T3 cells, UV 365 nm 30 min; Figure 1B
# human C3aR1 = biological target: T1, human C3aR1 (Homo sapiens, UniProt Q16581); assay: β-arrestin recruitment assay in HTLA cells transfected with the C3aR1 receptor; assay type: cell-based; details: for EC50 times lower than that of C3a: human C3aR1, relative to C3a
# T1 sequence (Q16581 1-482): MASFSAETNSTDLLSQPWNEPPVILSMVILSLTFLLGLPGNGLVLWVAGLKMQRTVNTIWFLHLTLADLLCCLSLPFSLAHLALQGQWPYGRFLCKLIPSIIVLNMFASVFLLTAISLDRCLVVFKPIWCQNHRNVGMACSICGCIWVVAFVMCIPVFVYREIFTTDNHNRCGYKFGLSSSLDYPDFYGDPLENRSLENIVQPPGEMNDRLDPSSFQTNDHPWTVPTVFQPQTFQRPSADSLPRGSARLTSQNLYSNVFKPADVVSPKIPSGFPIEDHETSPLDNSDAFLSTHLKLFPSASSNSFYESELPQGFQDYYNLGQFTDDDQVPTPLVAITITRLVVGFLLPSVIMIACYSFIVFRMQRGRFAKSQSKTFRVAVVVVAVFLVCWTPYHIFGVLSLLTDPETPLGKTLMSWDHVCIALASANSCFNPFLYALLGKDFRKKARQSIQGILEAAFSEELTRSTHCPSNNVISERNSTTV
# rat stomach fundus = assay: Gastric contraction assay; details: for biological activity in fundus strip contraction: concentrations up to 10μM
# 3T3L1 adipocytes = assay: Lipolysis assay in 3T3L1 adipocytes; assay type: cell-based, mouse; details: with isoproterenol, 3 hours incubation at 37°C
# Summary of the method: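 Adipocytes at day 8 of differentiation in 6-well plates. Starved 3 h in KRH with 1% BSA, then exposed to test compound with or without agonists/antagonists in KRH with 4% BSA. Media collected and heated at 60°C for 20 min to stop enzyme activity. Cells kept for protein content, or trypsinised for diameter and viability. At least three independent replicates.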
# AMPK phosphorylation = assay: AMPK phosphorylation, western blotting in 3T3L1 adipocytes; assay type: cell-based, mouse; details: anti-Phospho-AMPK(Thr172) western blot
# Summary of the method: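 3T3-L1 cells from ATCC, differentiated to adipocytes with fetal bovine serum, dexamethasone, methylisobutylxanthine and insulin. Extracts (about 5×10^5 cells) taken up in SDS reducing sample buffer and run on NuPAGE. Primary antibody overnight at 4°C; tubulin as loading probe; peroxidase-coupled donkey secondaries. Semi-quantitative densitometry; ANOVA with Tukey post hoc tests.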
compound,measurement,setting,value
N=C(N)NCCC[C@H](NC(=O)COCC(c1ccccc1)c1ccccc1)C(=O)O [SB290157],cross-linking efficiency of modified TLQP-21 peptide in presence of antagonist,C3aR1 receptor,substantial reduction
CC(C)C[C@H](NC(=O)[C@@H](N)[C@@H](C)O)C(=O)N[C@@H](CCC(N)=O)C(=O)N1CCC[C@H]1C(=O)N1CCC[C@H]1C(=O)N[C@@H](C)C(=O)N[C@@H](CO)C(=O)N[C@@H](CO)C(=O)N[C@@H](CCCNC(=N)N)C(=O)N[C@@H](CCCNC(=N)N)C(=O)N[C@@H](CCCNC(=N)N)C(=O)N[C@@H](Cc1c[nH]cn1)C(=O)N[C@@H](Cc1ccccc1)C(=O)N[C@@H](Cc1c[nH]cn1)C(=O)N[C@@H](Cc1c[nH]cn1)C(=O)N[C@@H](C)C(=O)N[C@@H](CC(C)C)C(=O)N1CCC[C@H]1C(=O)N1CCC[C@H]1C(=O)N[C@@H](C)C(=O)N[C@@H](CCCNC(=N)N)C(=O)O [TLQP-21],EC50 times lower than that of C3a,human C3aR1,approximately 3 times
CC(C)C[C@H](NC(=O)[C@H](C)NC(=O)[C@H](CO)NC(=O)[C@@H]1CCCN1C(=O)[C@@H]1CCCN1C(=O)[C@H](CCC(N)=O)NC(=O)[C@H](CC(C)C)NC(=O)[C@@H](N)[C@@H](C)O)C(=O)N[C@@H](CCCNC(=N)N)C(=O)N[C@@H](CCCNC(=N)N)C(=O)N[C@@H](CCCNC(=N)N)C(=O)N[C@@H](Cc1c[nH]cn1)C(=O)N[C@@H](Cc1ccc(O)cc1)C(=O)N[C@@H](Cc1c[nH]cn1)C(=O)N[C@@H](Cc1c[nH]cn1)C(=O)N[C@@H](C)C(=O)N[C@@H](CC(C)C)C(=O)N1CCC[C@H]1C(=O)N1CCC[C@H]1C(=O)N[C@@H](CO)C(=O)N[C@@H](CCCNC(=N)N)C(=O)O [human TLQP-21],EC50 times lower than that of C3a,human C3aR1,approximately 22 times
"C3a: human C3a peptide, first ligand identified for the C3aR1 [reference compound]",EC50,"human C3aR1; HTLA cells transfected with human C3aR1, Figure 1C",3000 nM
HFHHALPPAR [HFHH-10],biological activity (response) in fundus strip contraction,"rat stomach fundus; 3μM, compared to mouse TLQP-21",~ 3%
same,biological activity (response) in fundus strip contraction,rat stomach fundus; 6μM,62%
same,biological activity (response) in fundus strip contraction,rat stomach fundus; 10μM,75%
TLQPPASSRRR [TLQP-11],biological activity in fundus strip contraction,rat stomach fundus,zero response
TLQPPASSRRRHFHHALAPAR [P18A],biological activity (response) in fundus strip contraction,"rat stomach fundus; 3μM, compared to mouse TLQP-21",~ 65%
TLQPPASSRRRHFHHALPAAR [P19A],biological activity (response) in fundus strip contraction,"rat stomach fundus; 3μM, compared to mouse TLQP-21",19%
same,biological activity (response) in fundus strip contraction,rat stomach fundus; 6μM,35%
TLQPPASSRRRHFHHALPPAA [R21A],biological activity in fundus strip contraction,rat stomach fundus,complete loss of activity
same,block of the activity of a subsequent infusion of TLQP-21 (C3aR1 antagonism),"rat stomach fundus; fundus strips, mutant given before TLQP-21",does not block
same,potentiation of isoproterenol-induced lipolysis,3T3L1 adipocytes,does not potentiate
same,potentiation of AMPK phosphorylation,AMPK phosphorylation,does not potentiate

# Source: publication PMC4353613 (Structure (London, England : 1993), 2014)
